Measured values as given in ChEMBL document CHEMBL1287679, “Tuning hydrophobicity of highly cationic tetradecameric Gramicidin S analogues using adamantane amino acids” (Bioorg Med Chem, 2010).
Values after ≈ are worked out from the molar mass of the structure shown.

How the values were obtained:
Enterococcus faecalis = test: Antimicrobial activity against Enterococcus faecalis ATCC 29212 by broth dilution method; format: functional
Procedure, shortened: (§1)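 Stored at −70 °C, grown at 35 °C on Columbia sheep-blood agar, then suspended in physiological saline to OD 0.1 AU at 595 nm and diluted 100× in saline. 2 µL inoculum was added to 50 µL cation-adjusted Mueller Hinton II broth. Peptides in methanol (4 g/L stock) were diluted in water, then two-fold in broth (64–1 mg/L). Incubation was 35 °C for 24–48 h. MIC is the lowest concentration inhibiting growth.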

Escherichia coli = test: Antimicrobial activity against Escherichia coli ATCC 25922 by broth dilution method; format: functional; procedure, shortened: as §1
Pseudomonas aeruginosa = test: Antimicrobial activity against Pseudomonas aeruginosa ATCC 27853 by broth dilution method; format: functional; procedure, shortened: as §1
[1] = Therapeutic index, concentration required to achieve 100% hemolysis in erythrocyte to MIC for Staphylococcus aureus ATCC 29213; conditions: erythrocytes; read-out: Ratio
Procedure, shortened: (§2)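 Therapeutic index was taken as the concentration for 100% haemolysis divided by MIC for the given strain.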

Staphylococcus aureus [2] = test: Antimicrobial activity against methicillin-resistant Staphylococcus aureus N133 by broth dilution method; format: functional
Procedure, shortened: (§3)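 Frozen (−70 °C) stocks grown at 35 °C on Columbia sheep-blood agar, suspended in physiological saline to OD595 0.1, diluted 100×; 2 µL inoculum into 50 µL cation-adjusted Mueller Hinton II broth in 96-well plates. Peptides dissolved in methanol (4 g/L), diluted in water, two-fold serial dilutions in broth (64–1 mg/L). Incubation at 35 °C, 24–48 h; MIC = lowest concentration inhibiting growth.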

[3] = Therapeutic index, concentration required to achieve 100% hemolysis in erythrocyte to MIC for Escherichia coli ATCC 25922; conditions: erythrocytes; procedure, shortened: as §2
Staphylococcus aureus [4] = test: Antimicrobial activity against community acquired methicillin-resistant Staphylococcus aureus isolate 1110301146 by broth dilution method; format: functional; procedure, shortened: as §3
Staphylococcus aureus [5] = test: Antimicrobial activity against methicillin-resistant Staphylococcus aureus N229 by broth dilution method; format: functional; procedure, shortened: as §3
[6] = Toxicity in Erythrocyte assessed as concentration required to achieve 100% hemolysis after 4 hrs; format: cell-based
Procedure, shortened: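 Heparinized fresh blood was centrifuged (1000g, 10 min, 10 °C). Erythrocytes were washed three times in 0.85% saline and diluted to a 1/25 packed volume. Peptides were prepared as a 1.5 mM stock in 30% DMSO/0.5 mM saline and serially two-fold diluted in triplicate rows. 1% Triton-X served as the full-lysis control. Incubation was 37 °C for 4 h, then centrifugation; supernatant was read. Value is the concentration giving 100% lysis.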

Staphylococcus aureus [7] = test: Antimicrobial activity against methicillin-resistant Staphylococcus aureus ATCC 49775 by broth dilution method; format: functional; procedure, shortened: as §3
Staphylococcus aureus [8] = test: Antimicrobial activity against methicillin-resistant Staphylococcus aureus ATCC 43300 by broth dilution method; format: functional; procedure, shortened: as §3
Staphylococcus aureus [9] = test: Antimicrobial activity against Staphylococcus aureus ATCC 29213 by broth dilution method; format: functional; procedure, shortened: as §3
Staphylococcus aureus [10] = test: Antimicrobial activity against methicillin-resistant Staphylococcus aureus isolate 1110301981 by broth dilution method; format: functional; procedure, shortened: as §3
Bacillus cereus = test: Antimicrobial activity against Bacillus cereus ATCC 11778 by broth dilution method; format: functional; procedure, shortened: as §1
[11] = test system: Staphylococcus epidermidis; test: Antimicrobial activity against Staphylococcus epidermidis ATCC 12228 by broth dilution method; format: functional; procedure, shortened: as §1

Structure (SMILES)	MIC (Enterococcus faecalis) [mg/L]	MIC (Escherichia coli) [mg/L]	MIC (Pseudomonas aeruginosa) [mg/L]	selectivity ratio [1]	MIC (Staphylococcus aureus [2]) [mg/L]	selectivity ratio [3]	MIC (Staphylococcus aureus [4]) [mg/L]	MIC (Staphylococcus aureus [5]) [mg/L]	Activity [6] [µM]	MIC (Staphylococcus aureus [7]) [mg/L]	MIC (Staphylococcus aureus [8]) [mg/L]	MIC (Staphylococcus aureus [9]) [mg/L]	MIC (Staphylococcus aureus [10]) [mg/L]	MIC (Bacillus cereus) [mg/L]	MIC [11] [mg/L]
CC(C)C[C@@H]1NC(=O)[C@H](CCCN)NC(=O)[C@H](C23CC4CC(CC(C4)C2)C3)NC(=O)[C@H](CCCN)NC(=O)[C@@H]2CCCN2C(=O)[C@@H](Cc2ccccc2)NC(=O)[C@H](CCCN)NC(=O)[C@H](CC(C)C)NC(=O)[C@H](CCCN)NC(=O)[C@H](C23CC4CC(CC(C4)C2)C3)NC(=O)[C@H](CCCN)NC(=O)[C@@H]2CCCN2C(=O)[C@@H](Cc2ccccc2)NC(=O)[C@H](CCCN)NC1=O	8 (≈ 4.49 µM)	16 (≈ 8.98 µM)	16 (≈ 8.98 µM)	3.9	8 (≈ 4.49 µM)	2	8 (≈ 4.49 µM)	8 (≈ 4.49 µM)	31.3	8 (≈ 4.49 µM)	8 (≈ 4.49 µM)	8 (≈ 4.49 µM)	8 (≈ 4.49 µM)	2 (≈ 1.12 µM)	8 (≈ 4.49 µM)
CC(C)C[C@@H]1NC(=O)[C@H](CCCN)NC(=O)[C@H](C(C)C)NC(=O)[C@H](CCCN)NC(=O)[C@@H]2CCCN2C(=O)[C@@H](Cc2ccccc2)NC(=O)[C@H](CCCN)NC(=O)[C@H](CC(C)C)NC(=O)[C@H](CCCN)NC(=O)[C@H](C23CC4CC(CC(C4)C2)C3)NC(=O)[C@H](CCCN)NC(=O)[C@@H]2CCCN2C(=O)[C@@H](Cc2ccccc2)NC(=O)[C@H](CCCN)NC1=O	32 (≈ 18.9 µM)	16 (≈ 9.47 µM)	8 (≈ 4.73 µM)	7.8	8 (≈ 4.73 µM)	15.6	16 (≈ 9.47 µM)	8 (≈ 4.73 µM)	125	8 (≈ 4.73 µM)	8 (≈ 4.73 µM)	16 (≈ 9.47 µM)	8 (≈ 4.73 µM)	8 (≈ 4.73 µM)	4 (≈ 2.37 µM)
CC(C)C[C@@H]1NC(=O)[C@H](CCCN)NC(=O)[C@H](C23CC4CC(CC(C4)C2)C3)NC(=O)[C@H](CCCN)NC(=O)[C@@H]2CCCN2C(=O)[C@@H](Cc2ccccc2)NC(=O)[C@H](CCCN)NC(=O)[C@H](CC23CC4CC(CC(C4)C2)C3)NC(=O)[C@H](CCCN)NC(=O)[C@H](C23CC4CC(CC(C4)C2)C3)NC(=O)[C@H](CCCN)NC(=O)[C@@H]2CCCN2C(=O)[C@@H](Cc2ccccc2)NC(=O)[C@H](CCCN)NC1=O	8 (≈ 4.27 µM)	32 (≈ 17.1 µM)	16 (≈ 8.54 µM)	1	8 (≈ 4.27 µM)	1	8 (≈ 4.27 µM)	8 (≈ 4.27 µM)	15.6	16 (≈ 8.54 µM)	16 (≈ 8.54 µM)	16 (≈ 8.54 µM)	8 (≈ 4.27 µM)	4 (≈ 2.13 µM)	8 (≈ 4.27 µM)
CC(C)C[C@@H]1NC(=O)[C@H](CCCN)NC(=O)[C@H](C23CC4CC(CC(C4)C2)C3)NC(=O)[C@H](CCCN)NC(=O)[C@@H]2CCCN2C(=O)[C@@H](Cc2ccccc2)NC(=O)[C@H](CCCN)NC(=O)[C@H](CC23CC4CC(CC(C4)C2)C3)NC(=O)[C@H](CCCN)NC(=O)[C@H](C(C)C)NC(=O)[C@H](CCCN)NC(=O)[C@@H]2CCCN2C(=O)[C@@H](Cc2ccccc2)NC(=O)[C@H](CCCN)NC1=O	16 (≈ 8.98 µM)	16 (≈ 8.98 µM)	16 (≈ 8.98 µM)	3.9	32 (≈ 18 µM)	2	16 (≈ 8.98 µM)	16 (≈ 8.98 µM)	31.3	16 (≈ 8.98 µM)	16 (≈ 8.98 µM)	8 (≈ 4.49 µM)	16 (≈ 8.98 µM)	4 (≈ 2.24 µM)	4 (≈ 2.24 µM)
CC(C)C[C@@H]1NC(=O)[C@H](CCCN)NC(=O)[C@H](C(C)C)NC(=O)[C@H](CCCN)NC(=O)[C@@H]2CCCN2C(=O)[C@@H](Cc2ccccc2)NC(=O)[C@H](CCCN)NC(=O)[C@H](CC(C)C)NC(=O)[C@H](CCCN)NC(=O)[C@H](C(C)C)NC(=O)[C@H](CCCN)NC(=O)[C@@H]2CCCN2C(=O)[C@@H](Cc2ccccc2)NC(=O)[C@H](CCCN)NC1=O	> 64	32 (≈ 20 µM)	64 (≈ 40 µM)	11.7	> 64	11.7	64 (≈ 40 µM)	64 (≈ 40 µM)	> 500	64 (≈ 40 µM)	> 64	64 (≈ 40 µM)	64 (≈ 40 µM)	32 (≈ 20 µM)	8 (≈ 5.01 µM)
